A selection: hits, their analogues and other compounds. The true share with any hit is near 2.5%.
NR2E3 ag-1 = human photoreceptor-specific nuclear receptor agonism; Q9Y5X4; CHO-S Gal4-NCOR/VP16-NR2E3 two-hybrid, luciferase; inhibition of corepressor binding, % at 3.98 µM; 0.35% of 360,000 active;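 active = inhibition above the mean of all tested compounds plus 3 SD, cut at about 70% in these data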;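 also: 0% = DMSO with NR2E3 transfected cells and 100% = cells lacking NR2E3 construct; higher means lower luciferase signal from less NR2E3 corepressor binding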
NR2E3 ag-2 = NR2E3 (human) agonism. Q9Y5X4. GST-NR2E3/biotin-RetCOR TR-FRET, 1536-well. inhibition of corepressor binding, % at 4.78 µM. 0.12% of 320,000 active;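 active = percent inhibition above the cutoff of mean plus 3 SD of all tested compounds, set per screening campaign, cut at about 20% in these data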;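 also: 0% = DMSO wells and 100% = biotin wells as full block of FRET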
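Material: NR2E3–RetCOR corepressor complex | Quantity: 1.35 nM GST-tagged NR2E3 final | Schedule: 5 h at 4 °C | Replication: Singlicate compound wells | Reagent: RetCOR corepressor, biotinylated, 7 nM | Controls: Biotin wells as high control, 0.6% DMSO wells as low control | Signal: TR-FRET, Eu(K)-anti-GST donor, streptavidin-D2 acceptor, ex 340, em 617/671 nm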
ADAM17 inh = inhibits human ADAM17 | P78536 | recombinant ADAM17, EDANS/DABCYL FRET peptide cleavage | inhibition, % at 6.95 µM | 0.83% of 370,000 active | AID 720648;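 active = inhibition above the mean of compounds lying between control limits plus 3 SD, set per campaign, cut at about 8.5% in these data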;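 also: 0% = DMSO-only wells as the low control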
ADAM10 inh = ADAM10 inhibition, QFRET primary screen; AID 720582; recombinant ADAM10, EDANS/DABCYL FRET peptide cleavage, 3 h; inhibition, % at 7 µM; 0.62% of 370,000 active; O14672;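 active = inhibition above a per-campaign cutoff equal to the mean of compounds falling between control-based bounds plus 3 SD, cut at about 20% in these data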;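 also: 0% = DMSO wells while the 100% control is not disclosed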
JMJD2C inh = human JMJD2C demethylase inhibition. Q9H3R0. 0.069% of 330,000 active. AID 2099. GST-JMJD2C(1-420) H3K9me3 demethylation, DELFIA europium. inhibition, % at 2.35 µM;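 active = more than half of a compound's replicate wells show inhibition beyond 50%, single wells judged on their own value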;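 also: signal counts dimethyl H3K9 product captured on neutravidin plate; 0% = median of DMSO wells and 100% = 0.3 times that DMSO median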
Target sequence (Q9H3R0 1-420 limits assumed): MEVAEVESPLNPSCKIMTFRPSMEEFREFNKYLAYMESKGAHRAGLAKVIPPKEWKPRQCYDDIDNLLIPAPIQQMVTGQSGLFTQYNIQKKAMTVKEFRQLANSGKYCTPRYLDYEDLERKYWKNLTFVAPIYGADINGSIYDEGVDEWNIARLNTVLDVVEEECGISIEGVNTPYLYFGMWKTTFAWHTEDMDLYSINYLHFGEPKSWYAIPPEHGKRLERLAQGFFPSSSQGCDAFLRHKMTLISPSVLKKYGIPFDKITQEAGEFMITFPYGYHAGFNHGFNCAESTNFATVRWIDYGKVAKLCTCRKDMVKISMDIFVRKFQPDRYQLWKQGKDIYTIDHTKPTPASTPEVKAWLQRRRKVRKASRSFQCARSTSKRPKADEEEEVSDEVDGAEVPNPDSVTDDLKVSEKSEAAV
KLK7 zymogen act = activates the human kallikrein-7 zymogen; purified proKLK7, EDANS-DABCYL substrate fluorescence; 100% is mature enzyme control, 0% vehicle; 0.9% of 370,000 active; activation, % at 7 µM; P49862; AID 652039;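 active = activation above the mean of all tested compounds plus 3 SD, computed per campaign excluding outliers beyond control limits, cut at about 13% in these data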
Target sequence (P49862 whole entry, looked up): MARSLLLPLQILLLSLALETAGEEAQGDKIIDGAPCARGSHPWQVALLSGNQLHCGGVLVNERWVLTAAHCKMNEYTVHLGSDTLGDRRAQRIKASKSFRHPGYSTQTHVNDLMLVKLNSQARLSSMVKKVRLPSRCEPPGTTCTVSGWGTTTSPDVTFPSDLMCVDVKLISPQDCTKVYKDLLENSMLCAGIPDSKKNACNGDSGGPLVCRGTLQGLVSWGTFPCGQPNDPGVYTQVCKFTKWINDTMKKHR
proKLK7 act conf = proKLK7 activation, confirmation; 68% of 3,200 active; purified proKLK7, EDANS-DABCYL substrate fluorescence; scaled: vehicle 0, mature enzyme 100; activation, % at 7 µM; shares compounds with KLK7 zymogen act;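 active = activation, as change over the incubation, above the mean of all tested compounds plus 3 SD, cut at about 13% in these data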
EDANS-DABCYL int = fluorescence interference counter-screen for KLK7 activators | shares compounds with KLK7 zymogen act | EDANS-DABCYL substrate fluorescence interference, no enzyme, 4 h; solvent 0%, active enzyme control 100% | activation, % at 7 µM | 80% of 3,200 active | AID 686952;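 active = activation above the all-compound mean plus 3 SD, ignoring values outside control-based bounds, cut at about 4.8% in these data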;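 also: value is the 4 h activation minus the activation read at time zero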
EDANS interf = EDANS fluorescence interference in dose response, no enzyme; shares compounds with KLK7 zymogen act; EDANS-DABCYL peptide fluorescence interference; EC50, µM; 20% of 250 active;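 active = compounds that raise the fluorescence signal in this interference counterscreen, with EC50 at or below 10 µM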;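 also: intact quenched peptide substrate alone read at 355 nm excitation and 520 nm emission; signal is fluorescence gain from T0 to T4 after four hours at room temperature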
* hit, by the source's call; i = inactive; · = not tested or not shown.

SMILES	NR2E3 ag-1	NR2E3 ag-2	ADAM17 inh	ADAM10 inh	JMJD2C inh	KLK7 zymogen act	proKLK7 act conf	EDANS-DABCYL int	others
CCOc1c2ccc(C(=O)NCc3ccco3)cc2nn1CCOC	11.1	3.5	-155.7	i	2.8	18.1*	23.7*	29.4*
COc1cccc(CNC(=S)Nc2ccc3c(c2)c(=O)n(C)n3C)c1	-14.8	·	-477.8	i	·	25.4*	11.2	13.1*
COc1cccc(C(=O)Oc2ccc3ccc(=O)oc3c2)c1	9.4	0.4	-300.0	i	-0.8	93.5*	616.3*	656.0*
C[C@H](NC(=O)c1[nH]cnc1C(=O)Nc1ccccc1)C(=O)OC(C)(C)C	-12.5	-1.5	1.4	2.9	2.3	0.0	·	·
Cc1nn(CCO)c2nc(-c3cccs3)cc(C(F)(F)F)c12	15.2	-3.0	i	i	-0.9	6.9	·	·
CCc1nc2ccc(C(=O)Nc3cccc(NS(C)(=O)=O)c3)cn2c1N(C)CCCc1ccccc1	-13.8	·	3.0	2.7	·	-0.4	·	·
Cc1ccc(N2CCN(/N=C\c3cccnc3)CC2)cc1	·	·	0.7	-1.3	·	0.3	·	·
C/C(=N\NC(=O)CC#N)c1cc2ccc(O)cc2oc1=O	4.6	-0.2	i	i	4.2	60.5*	46.3*	43.1*
O=C(Nc1cccc(C(F)(F)F)c1)OC1CCC12CCC(c1ccccc1)CC2 (stereo unspecified)	·	·	-0.8	0.3	·	0.5	·	·
Cc1ccc(Nc2cc(=O)n(C)c(=O)[nH]2)cc1C	-18.0	·	-0.8	-4.8	·	-0.1	·	·
CC1(C)Cc2c(c(N3CCOCC3)nc3sc(-c4ccc(C(=O)O)o4)c(N)c23)CO1	-29.8	-4.1	-51.1	-144.3	10.9	46.1*	22.1*	22.9*
COc1ccc(Cl)cc1NC(=O)CCc1nnc2ccc(N3CCC4(CC3)OCCO4)nn12	-0.1	0.1	-5.1	-6.0	-5.8	0.1	·	·
CCCC(=O)Nc1ccc(-c2cn3cccnc3n2)cc1	-18.5	-0.1	i	i	4.5	57.7*	67.1*	62.6*
CS(=O)(=O)NN1C(=O)c2ccccc2NC1c1cccs1 (stereo unspecified)	-9.6	2.5	-198.9	i	·	63.2*	-0.4	10.9*
CCOC(=O)CNC(=O)CN1CCCN(S(=O)(=O)c2ccc(Br)s2)CC1	9.1	-1.5	0.8	1.1	·	0.5	·	·
CC(C)NC(=O)C1(C)CN(S(C)(=O)=O)CC(=O)N1C1CC1 (stereo unspecified)	·	·	-1.7	2.1	·	0.1	·	·
CCc1ccc2nc3nc(C)cc(C)c3c(N)c2c1	-13.5	-5.5	-225.3	i	·	32.2*	32.4*	40.3*
CCC/C(=C1/c2ccccc2C(=O)N1c1ccccc1)c1ccc(C=O)o1	·	·	-4.2	-20.5	·	1.6	·	·
CC(=O)Nc1ccc2nc3ccccc3nc2c1	-95.0	-9.5	-45.7	-96.2	4.9	43.3*	45.5*	42.5*
O=C(Nc1ccc2c(c1)OCCO2)C1c2ccccc2OCC(=O)N1Cc1ccco1 (stereo unspecified)	-7.7	·	6.1	-1.1	·	0.2	·	·
COc1ccc(C2C3=C(CC(C)(C)CC3=O)N(CCN3CCOCC3)C3=C2C(=O)CC(C)(C)C3)cc1	-10.9	0.1	-135.0	-414.4	2.3	12.6*	5.1	14.9*
Nc1ccc(-c2nc3c(Cl)cc(N)cc3[nH]2)cc1	28.7	-12.8	i	i	16.4	41.8*	79.0*	68.7*
CC1CN(S(=O)(=O)c2cccc(C(=O)NCc3ccccn3)c2)CC(C)O1 (stereo unspecified)	7.9	·	-3.6	-11.0	12.5	0.4	·	·
Cc1ccc(S(=O)(=O)N(CCC(=O)NCc2ccccc2F)c2ccccc2)cc1	-12.2	1.4	0.3	-0.4	7.0	0.6	·	·
Cc1ccccc1Nc1nc(N)nc(COC(=O)[C@@H](NC(=O)c2ccccc2Cl)C(C)C)n1	-36.7	-1.4	-1.7	-0.1	4.3	-0.3	·	·
SMILES	NR2E3 ag-1	NR2E3 ag-2	ADAM17 inh	ADAM10 inh	JMJD2C inh	KLK7 zymogen act	proKLK7 act conf	EDANS-DABCYL int	others
Cn1c(=O)c2cc(NC(=O)Nc3cccnc3)ccc2n1Cc1ccc(Cl)cc1	-20.2	·	-427.2	i	·	5.6	·	·
O=C(NCc1ccccc1)c1cc2ccc(O)cc2oc1=O	-31.1	4.9	i	i	14.8	58.0*	68.8*	71.2*
COc1ccc(NC(=O)c2csc3c2CCCC3)cc1	-161.4	-4.4	·	·	1.8	·	·	·
Cc1ccc2nc3nc(NCC4CCCO4)c(C(=O)NC4CCCCC4)cc3c(=O)n2c1 (stereo unspecified)	·	1.5	·	·	3.4	·	·	·
COc1ccccc1-n1c(-c2cc(-c3ccc(F)cc3)n[nH]2)n[nH]c1=S	-18.2	-2.2	3.9	7.0	-0.4	-0.2	·	·
Cc1ccc(S(=O)(=O)N2C[C@H]3[C@H]4C(=O)N(c5ccccc5)C(=O)[C@H]4CC(=O)[C@H]3[C@@H]2c2ccc(Cl)cc2)cc1	20.4	·	1.9	-0.8	·	0.4	·	·
CC1(C)CC(=O)C2=C(C1)N(CCN1CCOCC1)C1=C(C(=O)CC(C)(C)C1)C2c1cccc(F)c1	-19.9	5.0	-304.1	i	1.0	33.9*	23.2*	20.1*
CC1(C)CC(=O)c2cc(OCC(=O)NCc3cccnc3)ccc2O1	-21.7	-1.1	i	i	1.2	48.5*	61.8*	65.6*
O=C(Nc1ccc(F)cc1)Nc1sccc1-c1nc2ccccc2s1	6.2	1.2	-25.3	-63.3	-1.7	31.9*	-184.1	-286.9
CCCCc1cc(=O)oc2c3c(cc(OCC(=O)N4CCC[C@H]4C(=O)O)c12)OC(C)(C)CC3	-10.8	4.0	i	i	-6.3	52.6*	57.0*	62.4*
COc1ccc(N(CC(=O)Nc2cccc(C(=O)O)c2)S(=O)(=O)c2c(C)noc2C)cc1	-17.0	-2.3	3.7	-0.9	·	16.6*	-0.5	-0.3
CC(=O)N1CCc2cc3nc(C)cc(C)c3cc21	-0.8	-1.4	-126.7	-372.9	-1.5	25.5*	1.9	3.1
O[C@@H](Cc1ccccc1)[C@@H](/C=C/c1ccccc1)NCCc1ccccc1	·	·	-4.6	-1.1	·	-1.0	·	·
